ChEMBL document CHEMBL1151742, “Design, synthesis, and characterization of high-affinity, systemically-active galanin analogues with potent anticonvulsant activities” (J Med Chem, 2008)
Calls of active or inactive are those of the source. The calls are words filed in the database; no cut-off is given here.

What was measured:
[1] = Partition coefficient, log D at pH 7.4 by shake-flask method; type: physicochemical; settings: octanol/water
In short: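 Shake-flask partitioning between water-saturated n-octanol and PBS pH 7.4. Peptide (0.4 mg) was reconstituted in 1 mL PBS, or in octanol if poorly water-soluble. Octanol peptide was taken as total minus aqueous, and logD = log([octanol]/[aqueous]). Four independent preparations per analogue.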

[2] = Metabolic stability in rat serum assessed as half life at pH 7.5; type: ADME, cell-free
In short: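 Peptide (final 20 µM) was incubated in 25% rat serum with 0.1 M Tris-HCl pH 7.5 at 37 °C, serum pre-warmed 10 min. Aliquots taken up to 8 h were quenched with 15% TCA in 40% isopropanol, held 15 min at -20 °C and centrifuged. Intact peptide was measured by reversed-phase HPLC peak area, and half-life was calculated from the disappearance.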

[3] = biological target: T1, Galanin receptor type 2 (Homo sapiens, UniProt O43603); experiment: Displacement of europium-labeled galanin from human GalR2 expressed in CHO-K1 cells; type: cell-based
T1 sequence (O43603 whole entry): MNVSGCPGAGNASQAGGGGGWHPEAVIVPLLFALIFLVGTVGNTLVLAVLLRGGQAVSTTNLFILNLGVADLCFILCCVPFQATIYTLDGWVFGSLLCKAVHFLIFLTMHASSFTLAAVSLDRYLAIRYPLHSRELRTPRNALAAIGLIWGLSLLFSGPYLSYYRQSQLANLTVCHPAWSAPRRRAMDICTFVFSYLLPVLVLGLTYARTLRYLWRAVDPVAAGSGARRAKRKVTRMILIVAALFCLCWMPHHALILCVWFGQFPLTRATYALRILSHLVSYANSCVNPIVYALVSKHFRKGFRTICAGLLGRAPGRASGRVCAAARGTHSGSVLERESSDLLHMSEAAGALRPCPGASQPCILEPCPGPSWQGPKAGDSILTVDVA

[4] = test system: Mus musculus; experiment: Anticonvulsant activity in CF1 mouse assessed as inhibition of 6 Hz corneal stimulation-induced limbic seizures at 4 mg/kg, ip administered 15 mins before 6 Hz corneal stimulation; type: functional, organism-based; parameters: dose 4 mg/kg; settings: Limbic system
In short: (§1)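 Each analogue given ip at 4 mg/kg to five groups of CF-1 mice (n = 4 per group), one group per time point. Seizure challenge was 6 Hz corneal stimulation (32 mA for 3 s, corneal electrodes) at 15, 30, 60, 120 or 240 min after dosing. A mouse without a limbic seizure (jaw chomping, vibrissae twitching, forelimb clonus, Straub tail) was counted as protected.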

[5] = test system: Mus musculus; experiment: Anticonvulsant activity in CF1 mouse assessed as inhibition of 6 Hz corneal stimulation-induced limbic seizures at 4 mg/kg, ip administered 240 mins before 6 Hz corneal stimulation; type: functional, organism-based; parameters: dose 4 mg/kg; settings: Limbic system; in short: as §1
[6] = test system: Mus musculus; experiment: Anticonvulsant activity in CF1 mouse assessed as inhibition of 6 Hz corneal stimulation-induced limbic seizures at 4 mg/kg, ip administered 120 mins before 6 Hz corneal stimulation; type: functional, organism-based; parameters: dose 4 mg/kg; settings: Limbic system; in short: as §1
[7] = biological target: T2, Galanin receptor type 1 (Homo sapiens, UniProt P47211); experiment: Displacement of europium-labeled galanin from human GalR1 expressed in HEK293 EBNA cells; type: cell-based
T2 sequence (P47211 whole entry): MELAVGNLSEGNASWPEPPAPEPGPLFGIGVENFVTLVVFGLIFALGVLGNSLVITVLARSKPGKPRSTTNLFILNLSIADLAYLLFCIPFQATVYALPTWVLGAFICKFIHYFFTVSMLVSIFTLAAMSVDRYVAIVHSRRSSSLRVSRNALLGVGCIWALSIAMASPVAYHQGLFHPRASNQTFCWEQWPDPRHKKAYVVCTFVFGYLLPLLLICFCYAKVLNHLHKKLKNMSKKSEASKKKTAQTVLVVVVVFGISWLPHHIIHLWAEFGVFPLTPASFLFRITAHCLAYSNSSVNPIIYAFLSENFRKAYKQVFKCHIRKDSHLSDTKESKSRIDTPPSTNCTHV

[8] = test system: Mus musculus; experiment: Anticonvulsant activity in CF1 mouse assessed as inhibition of 6 Hz corneal stimulation-induced limbic seizures at 4 mg/kg, ip administered 60 mins before 6 Hz corneal stimulation; type: functional, organism-based; parameters: dose 4 mg/kg; settings: Limbic system; in short: as §1
[9] = test system: Mus musculus; experiment: Anticonvulsant activity in CF1 mouse assessed as inhibition of 6 Hz corneal stimulation-induced limbic seizures at 4 mg/kg, ip administered 30 mins before 6 Hz corneal stimulation; type: functional, organism-based; parameters: dose 4 mg/kg; settings: Limbic system; in short: as §1
[10] = test system: Mus musculus; experiment: Anticonvulsant activity in intracerebroventricularly dosed pharmacoresistant epilepsy CF1 mouse model; type: functional
In short: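 Intracerebroventricular injection in mice, followed by the 6 Hz seizure model (32 mA). ED50 was determined in nmole with 95% CI.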

[11] = biological target: T3, Galanin receptor type 3 (Homo sapiens, UniProt O60755); experiment: Binding affinity to human GalR3
T3 sequence (O60755 whole entry): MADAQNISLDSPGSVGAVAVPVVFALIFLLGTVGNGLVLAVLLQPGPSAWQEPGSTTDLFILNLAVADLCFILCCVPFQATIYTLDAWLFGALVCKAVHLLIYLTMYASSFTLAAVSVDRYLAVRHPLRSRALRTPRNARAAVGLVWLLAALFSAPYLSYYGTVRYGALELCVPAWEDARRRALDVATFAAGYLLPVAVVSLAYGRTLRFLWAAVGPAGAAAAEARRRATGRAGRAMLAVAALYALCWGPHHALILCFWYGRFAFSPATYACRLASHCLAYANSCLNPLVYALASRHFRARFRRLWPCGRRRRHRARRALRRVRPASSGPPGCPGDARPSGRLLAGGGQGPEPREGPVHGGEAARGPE

[12] = biological target: T1, Galanin receptor type 2; experiment: Binding affinity to human GalR2
[13] = Toxicity in CF1 mouse assessed as motor function by rotarod test; type: organism-based; settings: in vivo
[14] = test system: Mus musculus; experiment: Anticonvulsant activity in ip dosed CF1 mouse assessed as inhibition of 6 Hz corneal stimulation-induced limbic seizures; type: functional; settings: CF1, Limbic system

logD [1]	half-life [2] [h]	Kd [11] [nM]	Kd [12] [nM]	Compound	Ki [3] [nM]	Activity [4]	Activity [5]	Activity [6]	Ki [7] [nM]	Activity [8]	Activity [9]	ED50 [10] [nmol]	TD50 [13] [mg/kg]	ED50 [14] [mg/kg]
0.4	4.6	–	–	CNCC(=O)N[C@@H](Cc1c[nH]c2ccccc12)C(=O)N[C@H](C(=O)N[C@@H](CC(C)C)C(=O)N[C@@H](CC(N)=O)C(=O)N[C@@H](CO)C(=O)N[C@@H](C)C(=O)NCC(=O)N[C@@H](Cc1ccc(O)cc1)C(=O)N[C@@H](CC(C)C)C(=O)N[C@@H](CC(C)C)C(=O)NCC(=O)N1CCC[C@H]1C(=O)N[C@@H](CCCCN)C(=O)N[C@@H](CCCCN)C(=O)N[C@@H](CCCCN)C(=O)N[C@@H](CCCCN)C(N)=O)[C@@H](C)O	24	inactive	inactive	inactive	0.4	–	–	–	–	–
0.66	0.13	–	–	CC(C)C[C@H](NC(=O)[C@H](CC(C)C)NC(=O)[C@H](Cc1ccc(O)cc1)NC(=O)CNC(=O)[C@H](C)NC(=O)[C@H](CO)NC(=O)[C@H](CC(N)=O)NC(=O)[C@H](CC(C)C)NC(=O)[C@@H](NC(=O)[C@H](Cc1c[nH]c2ccccc12)NC(=O)CN)[C@@H](C)O)C(=O)NCC(=O)N1CCC[C@H]1C(=O)N[C@@H](Cc1cnc[nH]1)C(=O)N[C@@H](C)C(=O)N[C@H](C(N)=O)C(C)C	–	inactive	inactive	inactive	–	inactive	inactive	1.7	–	–
1.55	> 10	–	–	CCCCCCCCCCCCCCCC(=O)NCCCC[C@H](NC(=O)[C@H](C)NC(=O)[C@H](Cc1cnc[nH]1)NC(=O)[C@@H]1CCCN1C(=O)CNC(=O)[C@H](CC(C)C)NC(=O)[C@H](CC(C)C)NC(=O)[C@H](Cc1ccc(O)cc1)NC(=O)CNC(=O)[C@H](C)NC(=O)[C@H](CO)NC(=O)[C@H](CC(N)=O)NC(=O)[C@H](CC(C)C)NC(=O)[C@@H](NC(=O)[C@H](Cc1c[nH]c2ccccc12)NC(=O)CNC)[C@@H](C)O)C(N)=O	160	inactive	inactive	inactive	–	inactive	inactive	–	–	–
–	–	15	2	CC(C)C[C@H](NC(=O)[C@H](CC(C)C)NC(=O)[C@H](Cc1ccc(O)cc1)NC(=O)CNC(=O)[C@H](C)NC(=O)[C@H](CO)NC(=O)[C@H](CC(N)=O)NC(=O)[C@H](CC(C)C)NC(=O)[C@@H](NC(=O)[C@H](Cc1c[nH]c2ccccc12)NC(=O)CN)[C@@H](C)O)C(=O)NCC(=O)N1CCC[C@H]1C(=O)N1CCC[C@H]1C(=O)N1CCC[C@H]1C(=O)NCC(=O)N[C@@H](Cc1ccccc1)C(=O)N[C@@H](CO)C(=O)N1CCC[C@H]1C(=O)N[C@@H](Cc1ccccc1)C(=O)N[C@@H](CCCN=C(N)N)C(N)=O	–	–	–	–	–	–	–	–	–	–
–	–	69	2.3	H-GWTLNSAGYLLGPHAVGNHRSFSDKNGLT-OH	–	–	–	–	–	–	–	–	–	–

The remaining lines, values behind:

Compound	logD [1]	half-life [2] [h]	Kd [11] [nM]	Kd [12] [nM]	Ki [3] [nM]	Activity [4]	Activity [5]	Activity [6]	Ki [7] [nM]	Activity [8]	Activity [9]	ED50 [10] [nmol]	TD50 [13] [mg/kg]	ED50 [14] [mg/kg]
CCCCCCCCCCCCCCCC(=O)NCCCC[C@H](NC(=O)[C@H](CCCCN)NC(=O)[C@H](CCCCN)NC(=O)[C@H](CC(C)C)NC(=O)[C@H](CC(C)C)NC(=O)[C@H](Cc1ccc(O)cc1)NC(=O)CNC(=O)[C@H](C)NC(=O)[C@H](CO)NC(=O)[C@H](CC(N)=O)NC(=O)[C@H](CC(C)C)NC(=O)[C@@H](NC(=O)[C@H](Cc1c[nH]c2ccccc12)NC(=O)CNC)[C@@H](C)O)C(=O)N[C@@H](CCCCN)C(N)=O	–	> 10	–	–	1320	–	inactive	–	306	Active	Active	–	–	–
CSCC[C@H](NC(=O)[C@H](CC(C)C)NC(=O)CNC(=O)[C@H](Cc1ccccc1)NC(=O)[C@H](Cc1ccccc1)NC(=O)[C@H](CCC(N)=O)NC(=O)[C@H](CCC(N)=O)NC(=O)[C@@H]1CCCN1C(=O)CNC(=O)[C@H](CC(C)C)NC(=O)[C@H](CC(C)C)NC(=O)[C@H](Cc1ccc(O)cc1)NC(=O)CNC(=O)[C@H](C)NC(=O)[C@H](CO)NC(=O)[C@H](CC(N)=O)NC(=O)[C@H](CC(C)C)NC(=O)[C@@H](NC(=O)[C@H](Cc1c[nH]c2ccccc12)NC(=O)CN)[C@@H](C)O)C(N)=O [GALANTIDE]	–	–	40	1	–	–	–	–	–	–	–	–	–	–
CCCCCCCCCCCCCCCC(=O)NCCCC[C@H](NC(=O)[C@H](CCCCN)NC(=O)[C@H](CCCCN)NC(=O)[C@@H]1CCCN1C(=O)CNC(=O)[C@H](CC(C)C)NC(=O)[C@H](CC(C)C)NC(=O)[C@H](Cc1ccc(O)cc1)NC(=O)CNC(=O)[C@H](C)NC(=O)[C@H](CO)NC(=O)[C@H](CC(N)=O)NC(=O)[C@H](CC(C)C)NC(=O)[C@@H](NC(=O)[C@H](Cc1c[nH]c2ccccc12)NC(=O)CNC)[C@@H](C)O)C(=O)N[C@@H](CCCCN)C(N)=O	1.26	9.4	–	–	51.5	–	inactive	Active	–	Active	Active	–	21	0.8
